Legend:
[1] = target: T1, 5-hydroxytryptamine receptor 1A (Rattus norvegicus, UniProt P19327); assay: Displacement of [3H]5-HT from rat hippocampal 5-hydroxytryptamine 1A receptor with 10e-6 M ketanserin; format: tissue-based, Hippocampus
T1 sequence (P19327 whole entry): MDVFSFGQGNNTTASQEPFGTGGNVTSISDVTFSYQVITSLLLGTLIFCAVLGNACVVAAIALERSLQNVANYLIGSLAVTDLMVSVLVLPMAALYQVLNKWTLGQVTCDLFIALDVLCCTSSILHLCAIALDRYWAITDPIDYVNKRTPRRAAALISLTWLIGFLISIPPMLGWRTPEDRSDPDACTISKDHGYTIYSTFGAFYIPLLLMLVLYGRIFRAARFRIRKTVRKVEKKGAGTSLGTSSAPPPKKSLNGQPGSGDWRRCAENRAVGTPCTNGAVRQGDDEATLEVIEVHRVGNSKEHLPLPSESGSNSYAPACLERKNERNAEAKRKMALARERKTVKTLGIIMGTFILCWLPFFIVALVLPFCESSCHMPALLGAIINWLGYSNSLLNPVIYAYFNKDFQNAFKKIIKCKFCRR
Outline: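 Rat hippocampal membranes, preincubated 15 min at 37 °C in 50 mM Tris-HCl pH 7.6. Assay buffer was 50 mM Tris-HCl with 4 mM CaCl2, 5.7 mM ascorbic acid and […], pH 7.6. Used 20 nM [3H]5-HT, 15 min at 37 °C, then filtration. IC50 from 2–3 experiments in triplicate (6–9 concentrations); Ki by Cheng–Prusoff.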

[2] = target: Sigma non-opioid intracellular receptor 1 (Rattus norvegicus, UniProt Q9R0C9); assay: Inhibitory activity against Sigma opioid receptor type 1 isolated from whole rat membranes using [3H](+)-pentazocine as radioligand.
Outline: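 Membranes came from male Sprague–Dawley rat whole brain minus cerebellum and pons-medulla, in 50 mM Tris-HCl pH 7.8, washed four times. Incubated with [3H]-(+)-pentazocine 120 min at 25 °C, then filtered on polyethylenimine-soaked filters. Nonspecific binding was set with 10 µM haloperidol. IC50 from 2–3 experiments in triplicate (6–9 concentrations); Ki by Cheng–Prusoff.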

[3] = Selectivity for 5-hydroxytryptamine 1A and sigma receptors; parameters: reference not given here
[4] = species: Cavia porcellus; assay: Selectivity for PCP and sigma receptors

Sigma non-opioid intracellular receptor 1, sequence (Q9R0C9 whole entry): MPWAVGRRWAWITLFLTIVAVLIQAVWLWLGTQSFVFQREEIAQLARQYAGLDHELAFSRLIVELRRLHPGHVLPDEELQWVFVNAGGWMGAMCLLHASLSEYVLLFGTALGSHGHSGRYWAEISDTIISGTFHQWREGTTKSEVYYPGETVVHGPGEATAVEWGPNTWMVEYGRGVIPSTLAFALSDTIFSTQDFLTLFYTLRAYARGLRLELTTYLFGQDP

SMILES	Ki [1] [nM]	Ki [2] [nM]	Selectivity [3]	Selectivity [4]
C1=C(CCCN2CCN(Cc3ccccc3)CC2)c2ccccc2CC1	214	–	–	–
COc1cccc2c1CCCC2CCCN1CCNCC1 (stereo unspecified)	> 1430	–	–	–
COc1cccc2c1CCCC2CCCNCCNc1ccccc1 (stereo unspecified)	14.1	–	0.05	8
COc1cccc2c1CCCC2CCCNCCc1ccccc1 (stereo unspecified)	31.4	–	–	–
COc1cccc2c1CCC=C2CCCN1CCN(Cc2ccccc2)CC1	–	–	> 10	–
COc1cccc2c1CCCC2CCCNCCCc1ccccc1 (stereo unspecified)	4.4	–	–	–
COc1ccc2c(c1)C(CCCN1CCNCC1)CCC2 (stereo unspecified)	> 1430	–	–	–
COc1cccc2c1CCCC2CCCN1CCN(C2CCCCC2)CC1 (stereo unspecified)	28.6	71	–	–
COc1cccc2c1CCCC2CCCNCCC1CCCc2ccccc21 (stereo unspecified)	22.8	–	–	–

Other lines, results leading:

Ki [1] [nM]	Ki [2] [nM]	Selectivity [3]	Selectivity [4]	SMILES
3.6	25.7	–	–	COc1cccc2c1CCCC2CCCN1CCN(Cc2ccccc2)CC1 (stereo unspecified)
414	–	14	–	COc1ccc2c(c1)C(CCCN1CCN(C3=NCCCC3)CC1)CCC2 (stereo unspecified)
44.2	111	1	–	c1ccc2c(c1)CCCC2CCCN1CCN(C2=NCCCC2)CC1 (stereo unspecified)
37.1	396	–	–	COc1cccc2c1CCCC2CCCCN1CCN(C2=NCCCC2)CC1 (stereo unspecified)

Source: ChEMBL document CHEMBL1129283, “New sigma and 5-HT1A receptor ligands: omega-(tetralin-1-yl)-n-alkylamine derivatives” (J Med Chem, 1996)
